Results published in ChEMBL document CHEMBL2311247, “Antimicrobial activity of various 4- and 5-substituted 1-phenylnaphthalenes” (2013).
In brackets after ≈: the same amount, converted by molar mass. Activity calls are given as the source filed them. No cut-off for these calls is given here.

How the values were obtained:
[1] = tested on: Enterococcus faecalis; assay: Antibacterial activity against vancomycin-sensitive Enterococcus faecalis ATCC 19433 assessed as growth inhibition after 24 hrs by CLSI broth microdilution method; format: functional; details: ATCC 19433, 24 h
Method in brief: (§1)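 Run per CLSI broth microdilution. Log-phase E. faecalis at 10⁵ CFU/mL in brain-heart infusion broth with 2-fold serial dilutions (64 to 0.031 µg/mL), incubated aerobically 24 h at 37 °C. Growth is measured by OD₆₀₀, and MIC is the lowest concentration inhibiting growth by ≥90%.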

[2] = tested on: Staphylococcus aureus; assay: Antibacterial activity against methicillin-resistant Staphylococcus aureus ATCC 33591 assessed as growth inhibition after 24 hrs by CLSI broth microdilution method; format: functional; details: ATCC 33591, 24 h
Method in brief: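 CLSI broth microdilution. Log-phase bacteria at 10⁵ CFU/mL are added to 2-fold serial dilutions from 64 to 0.031 µg/mL in cation-adjusted Mueller-Hinton broth with 2% NaCl. Plates are incubated aerobically for 24 h at 37 °C and growth is read as OD₆₀₀. MIC is the lowest concentration giving ≥90% growth inhibition.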

[3] = tested on: Enterococcus faecalis; assay: Antibacterial activity against vancomycin-resistant Enterococcus faecalis ATCC 51575 assessed as growth inhibition after 24 hrs by CLSI broth microdilution method; format: functional; details: ATCC 51575, 24 h; method in brief: as §1
[4] = tested on: Staphylococcus aureus; assay: Antibacterial activity against methicillin-sensitive Staphylococcus aureus 8325-4 assessed as growth inhibition after 24 hrs by CLSI broth microdilution method; format: functional; details: 8325-4, 24 h
Method in brief: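 MSSA strain 8325-4; log-phase inoculum at 10⁵ CFU/mL. 2-fold serial dilutions, 64 to 0.031 µg/mL, in cation-adjusted Mueller-Hinton broth. Aerobic incubation, 24 h, 37 °C. Growth read as OD₆₀₀. MIC is the lowest concentration giving ≥90% growth inhibition.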

[5] = target: T1, Cell division protein FtsZ (Staphylococcus aureus) (UniProt P0A031); assay: Stimulation of Staphylococcus aureus ATCC 33591-D FtsZ polymerization expressed in Escherichia coli BL21 (DE3) assessed as inhibition of FtsZ Z-ring formation at 40 ug/mL by microtiter plate-based turbidity assay; details: TDE = time-dependent effect
T1 sequence (whole entry): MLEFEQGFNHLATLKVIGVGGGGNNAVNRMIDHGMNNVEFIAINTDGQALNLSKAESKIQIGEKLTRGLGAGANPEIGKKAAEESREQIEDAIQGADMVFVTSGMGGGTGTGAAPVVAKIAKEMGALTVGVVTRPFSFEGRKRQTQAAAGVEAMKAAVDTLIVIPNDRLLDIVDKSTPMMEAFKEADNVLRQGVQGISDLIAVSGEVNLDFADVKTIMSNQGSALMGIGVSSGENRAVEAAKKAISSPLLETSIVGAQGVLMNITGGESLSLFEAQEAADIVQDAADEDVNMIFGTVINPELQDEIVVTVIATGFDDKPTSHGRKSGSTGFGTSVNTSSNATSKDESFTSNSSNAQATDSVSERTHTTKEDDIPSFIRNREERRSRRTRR
Method in brief: (§2)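 SaFtsZ expressed in E. coli BL21 (DE3) under 1 mM IPTG induction for 3 h at 37 °C. Purified by MonoQ anion exchange then Superdex-200, about 90% pure. Turbidity assay at 25 °C in 50 mM Tris·HCl pH 7.4, 50 mM KCl, 2 mM magnesium acetate, 1 mM GTP. Compound at 40 µg/mL. Reaction started with 10 µM protein (final). A₃₄₀ monitored continuously for 300 min.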

[6] = target: T1, Cell division protein FtsZ (Staphylococcus aureus); assay: Stimulation of Staphylococcus aureus ATCC 33591-D FtsZ polymerization expressed in Escherichia coli BL21 (DE3) assessed as inhibition of FtsZ Z-ring formation at 40 ug/mL measured for 300 mins by microtiter plate-based turbidity assay; method in brief: as §2

| Structure (SMILES) | MIC [1] | MIC [2] | MIC [3] | MIC [4] | inhibition [5] | inhibition [6] |
| --- | --- | --- | --- | --- | --- | --- |
| COc1cc(C(F)(F)F)ccc1-c1cccc2c(CCN)cccc12 | 8 µg/mL (≈ 23.2 µM) | 16 µg/mL (≈ 46.3 µM) | 8 µg/mL (≈ 23.2 µM) | 8 µg/mL (≈ 23.2 µM) |  |  |
| NCCc1cccc2c(-c3ccc(C(F)(F)F)cc3O)cccc12 | 16 µg/mL (≈ 48.3 µM) | 16 µg/mL (≈ 48.3 µM) | 16 µg/mL (≈ 48.3 µM) | 8 µg/mL (≈ 24.1 µM) |  |  |
| NC(N)=NCc1cccc2c(-c3ccc(C(F)(F)F)cc3)cccc12 | 8 µg/mL (≈ 23.3 µM) | 8 µg/mL (≈ 23.3 µM) | 16 µg/mL (≈ 46.6 µM) | 2 µg/mL (≈ 5.82 µM) |  |  |
| CC[C@H]1OC(=O)[C@H](C)[C@@H](O[C@H]2C[C@@](C)(OC)[C@@H](O)[C@H](C)O2)[C@H](C)[C@@H](O[C@@H]2O[C@H](C)C[C@H](N(C)C)[C@H]2O)[C@](C)(O)C[C@@H](C)C(=O)[C@H](C)[C@@H](O)[C@]1(C)O [ERYTHROMYCIN] | 1 µg/mL (≈ 1.36 µM) | > 64 µg/mL | > 64 µg/mL | 0.13 µg/mL (≈ 0.177 µM) |  |  |
| COc1cc(C(F)(F)F)ccc1-c1cccc2c(CN=C(N)N)cccc12 | 4 µg/mL (≈ 10.7 µM) | 8 µg/mL (≈ 21.4 µM) | 4 µg/mL (≈ 10.7 µM) | 2 µg/mL (≈ 5.36 µM) |  |  |
| CC(C)(C)c1ccc(-c2ccc(CCN)c3ccccc23)cc1 | 4 µg/mL (≈ 13.2 µM) | 4 µg/mL (≈ 13.2 µM) | 4 µg/mL (≈ 13.2 µM) | 4 µg/mL (≈ 13.2 µM) |  |  |
| CC(C)(C)c1ccc(-c2cccc3c(CN=C(N)N)cccc23)cc1 | 2 µg/mL (≈ 6.03 µM) | 2 µg/mL (≈ 6.03 µM) | 4 µg/mL (≈ 12.1 µM) | 0.5 µg/mL (≈ 1.51 µM) | tde | inactive |
| NC(N)=NCc1cccc2c(-c3ccc(C4CC4)cc3)cccc12 | 8 µg/mL (≈ 25.4 µM) | 8 µg/mL (≈ 25.4 µM) | 8 µg/mL (≈ 25.4 µM) | 1 µg/mL (≈ 3.17 µM) |  |  |
| NC(N)=NCc1cccc2c(-c3ccc(Br)cc3)cccc12 | 8 µg/mL (≈ 22.6 µM) | 8 µg/mL (≈ 22.6 µM) | 8 µg/mL (≈ 22.6 µM) | 2 µg/mL (≈ 5.65 µM) |  |  |
| Cc1onc(-c2ccccc2)c1C(=O)N[C@@H]1C(=O)N2[C@@H]1SC(C)(C)[C@@H]2C(=O)O [OXACILLIN] | 8 µg/mL (≈ 19.9 µM) | > 64 µg/mL | > 64 µg/mL | 0.06 µg/mL (≈ 0.149 µM) |  |  |
| CC(C)(C)c1ccc(-c2ccc(CN=C(N)N)c3ccccc23)cc1 | 2 µg/mL (≈ 6.03 µM) | 2 µg/mL (≈ 6.03 µM) | 2 µg/mL (≈ 6.03 µM) | 2 µg/mL (≈ 6.03 µM) |  |  |
| CN(C)[C@@H]1C(O)=C(C(N)=O)C(=O)[C@@]2(O)C(O)=C3C(=O)c4c(O)cccc4[C@@](C)(O)[C@H]3C[C@@H]12 [TETRACYCLINE] | 0.5 µg/mL (≈ 1.13 µM) | 64 µg/mL (≈ 144 µM) | > 64 µg/mL | 0.06 µg/mL (≈ 0.135 µM) |  |  |
| CC(C)(C)c1ccc(-c2ccc(CN)c3ccccc23)cc1 | 8 µg/mL (≈ 27.6 µM) | 8 µg/mL (≈ 27.6 µM) | 8 µg/mL (≈ 27.6 µM) | 4 µg/mL (≈ 13.8 µM) |  |  |
| C[n+]1cc2c3c(ccc2c2ccc4cc5c(cc4c21)OCO5)OCO3 [SANGUINARIUM] | 8 µg/mL | 2 µg/mL | 16 µg/mL | 2 µg/mL |  |  |
| CC(C)(C)c1ccc(-c2cccc3c(CN)cccc23)cc1 | 8 µg/mL (≈ 27.6 µM) | 4 µg/mL (≈ 13.8 µM) | 8 µg/mL (≈ 27.6 µM) | 4 µg/mL (≈ 13.8 µM) |  |  |
| CC(C)(C)c1ccc(-c2cccc3c(CCN=C(N)N)cccc23)cc1 | 2 µg/mL (≈ 5.79 µM) | 2 µg/mL (≈ 5.79 µM) | 2 µg/mL (≈ 5.79 µM) | 1 µg/mL (≈ 2.89 µM) |  |  |
| CC(C)(C)c1ccc(-c2cccc3c(CCN)cccc23)cc1 | 2 µg/mL (≈ 6.59 µM) | 4 µg/mL (≈ 13.2 µM) | 4 µg/mL (≈ 13.2 µM) | 2 µg/mL (≈ 6.59 µM) | tde | inactive |
| NC(N)=NCCc1cccc2c(-c3ccc(C(F)(F)F)cc3)cccc12 | 4 µg/mL (≈ 11.2 µM) | 4 µg/mL (≈ 11.2 µM) | 4 µg/mL (≈ 11.2 µM) | 1 µg/mL (≈ 2.8 µM) |  |  |
| COc1ccc2c(c[n+](C)c3c4cc5c(cc4ccc23)OCO5)c1OC [CHELERYTHRINE] | 32 µg/mL | 4 µg/mL | 32 µg/mL | 4 µg/mL |  |  |
| CC(C)(C)c1ccc(-c2cccc3c(CC(=N)N)cccc23)cc1 | 4 µg/mL (≈ 12.6 µM) | 4 µg/mL (≈ 12.6 µM) | 8 µg/mL (≈ 25.3 µM) | 4 µg/mL (≈ 12.6 µM) |  |  |
| COc1cc(C(F)(F)F)ccc1-c1cccc2c(CCN=C(N)N)cccc12 | 4 µg/mL (≈ 10.3 µM) | 8 µg/mL (≈ 20.7 µM) | 4 µg/mL (≈ 10.3 µM) | 2 µg/mL (≈ 5.16 µM) |  |  |
| CC(C)(C)c1ccc(-c2ccc(CCN=C(N)N)c3ccccc23)cc1 | 2 µg/mL (≈ 5.79 µM) | 4 µg/mL (≈ 11.6 µM) | 4 µg/mL (≈ 11.6 µM) | 2 µg/mL (≈ 5.79 µM) |  |  |
| CCC[C@@H]1C[C@@H](C(=O)N[C@@H]([C@H]2O[C@H](SC)[C@H](O)[C@@H](O)[C@H]2O)[C@H](C)Cl)N(C)C1 [CLINDAMYCIN] | 2 µg/mL (≈ 4.71 µM) | > 64 µg/mL | > 64 µg/mL | 0.03 µg/mL (≈ 0.0706 µM) |  |  |
| CN[C@H](CC(C)C)C(=O)N[C@H]1C(=O)N[C@@H](CC(N)=O)C(=O)N[C@H]2C(=O)N[C@H]3C(=O)N[C@H](C(=O)N[C@H](C(=O)O)c4cc(O)cc(O)c4-c4cc3ccc4O)[C@H](O)c3ccc(c(Cl)c3)Oc3cc2cc(c3O[C@@H]2O[C@H](CO)[C@@H](O)[C@H](O)[C@H]2O[C@H]2C[C@](C)(N)[C@H](O)[C@H](C)O2)Oc2ccc(cc2Cl)[C@H]1O [VANCOMYCIN] | 1 µg/mL (≈ 0.69 µM) |  | > 64 µg/mL |  |  |  |
| N=C(N)Cc1cccc2c(-c3ccc(C(F)(F)F)cc3)cccc12 | 4 µg/mL (≈ 12.2 µM) | 8 µg/mL (≈ 24.4 µM) | 8 µg/mL (≈ 24.4 µM) | 4 µg/mL (≈ 12.2 µM) |  |  |
| NC(N)=NCc1cccc2c(-c3ccc(Cl)cc3)cccc12 | 8 µg/mL (≈ 25.8 µM) | 8 µg/mL (≈ 25.8 µM) | 8 µg/mL (≈ 25.8 µM) | 2 µg/mL (≈ 6.46 µM) |  |  |
